These results are taken from ChEMBL document CHEMBL1139172, “Identification, synthesis, and biological evaluation of novel pyrazoles as low molecular weight luteinizing hormone receptor agonists” (Bioorg Med Chem Lett, 2007).

The structures appear in SMILES notation.

For experiment [1], the target named is T1, Lutropin-choriogonadotropic hormone receptor (Homo sapiens, UniProt P22888). Put plainly: Agonist activity at human LH receptor expressed in CHO cells assessed as production of cAMP after 60 mins by SPA. Format: functional, cell-based.
Experiment [2] deals with T1, Lutropin-choriogonadotropic hormone receptor. Put plainly: Agonist activity at human LH receptor expressed in CHO cells assessed as production of cAMP after 60 mins by SPA relative to luteinizing harmone. Format: functional, cell-based.
Experiment [3] has as its target Lutropin-choriogonadotropic hormone receptor (Rattus norvegicus) (UniProt P16235). Description: Efficacy at LH receptor in Sprague-Dawley rat Leydig cells assessed as production of testosterone after 3 hrs. Format: cell-based. The procedure, abridged: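 Leydig cells from male Sprague–Dawley rats aged 21–40 days. Decapsulated testis digested 15 min at 37 °C, 5% CO2, in phenol red-free DMEM/F12 with 0.1% collagenase. Washed cells plated at 350,000/well in phenol red-free DMEM/F12 with 0.1% BSA and stimulated 3 h. After centrifugation, medium testosterone measured by ELISA. ED50 and efficacy derived.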

In another experiment the test system is Rattus norvegicus. Description: Induction of testosterone in Sprague-Dawley rat at 4 to 32 mg/kg, ip by radioimmunoassay. Type of experiment: functional, organism-based. The procedure, abridged:
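Adult Sprague–Dawley rats implanted subcutaneously in the scapular region on day 1 with a 7-day slow-release pellet of 7.5 mg diethylstilbestrol. Two days later, ip injection of 0, 4, 16 or 32 mg/kg; 3 rats per group. Blood taken by retro-orbital plexus 2 h after dosing; serum frozen at -80 °C. Testosterone measured by ELISA (legend says radioimmunoassay), with standard deviations.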

T1 sequence (P22888 whole entry): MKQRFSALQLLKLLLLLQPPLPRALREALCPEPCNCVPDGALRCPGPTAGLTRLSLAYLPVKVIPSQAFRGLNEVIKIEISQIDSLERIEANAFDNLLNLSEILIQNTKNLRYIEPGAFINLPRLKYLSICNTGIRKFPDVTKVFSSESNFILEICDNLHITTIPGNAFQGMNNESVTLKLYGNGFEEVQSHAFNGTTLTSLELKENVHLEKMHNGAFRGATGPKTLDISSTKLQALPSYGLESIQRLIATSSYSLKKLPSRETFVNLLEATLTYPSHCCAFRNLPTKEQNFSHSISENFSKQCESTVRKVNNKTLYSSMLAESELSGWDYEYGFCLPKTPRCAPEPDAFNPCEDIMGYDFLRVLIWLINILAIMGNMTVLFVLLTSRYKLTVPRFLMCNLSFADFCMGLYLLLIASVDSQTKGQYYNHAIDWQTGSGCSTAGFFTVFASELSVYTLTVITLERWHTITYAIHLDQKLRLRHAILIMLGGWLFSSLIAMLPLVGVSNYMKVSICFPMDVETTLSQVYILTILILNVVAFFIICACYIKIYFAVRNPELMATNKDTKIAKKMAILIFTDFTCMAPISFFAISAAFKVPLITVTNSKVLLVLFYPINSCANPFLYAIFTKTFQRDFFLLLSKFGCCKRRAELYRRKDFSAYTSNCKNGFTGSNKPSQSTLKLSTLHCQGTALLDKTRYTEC
Chain of Lutropin-choriogonadotropic hormone receptor (Rattus norvegicus) (P16235 whole entry): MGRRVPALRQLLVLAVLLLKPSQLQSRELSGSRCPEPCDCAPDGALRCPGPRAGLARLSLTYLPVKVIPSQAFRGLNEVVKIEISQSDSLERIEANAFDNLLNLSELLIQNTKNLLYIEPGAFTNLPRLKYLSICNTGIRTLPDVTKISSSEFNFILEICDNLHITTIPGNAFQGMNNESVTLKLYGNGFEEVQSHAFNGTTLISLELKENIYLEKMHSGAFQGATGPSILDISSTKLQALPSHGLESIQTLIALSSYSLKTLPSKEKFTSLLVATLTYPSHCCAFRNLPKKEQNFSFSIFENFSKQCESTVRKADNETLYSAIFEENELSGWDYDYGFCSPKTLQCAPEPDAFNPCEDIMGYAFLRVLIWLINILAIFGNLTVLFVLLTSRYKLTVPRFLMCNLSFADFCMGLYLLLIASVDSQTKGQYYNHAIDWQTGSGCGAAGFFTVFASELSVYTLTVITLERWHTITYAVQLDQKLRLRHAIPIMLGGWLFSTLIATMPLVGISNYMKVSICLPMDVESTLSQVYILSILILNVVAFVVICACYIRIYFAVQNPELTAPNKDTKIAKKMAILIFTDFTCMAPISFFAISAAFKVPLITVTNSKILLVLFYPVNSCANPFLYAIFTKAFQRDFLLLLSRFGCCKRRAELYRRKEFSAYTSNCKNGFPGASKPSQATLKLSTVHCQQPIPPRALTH

For the compound `CC(C)(C)c1ccc(-n2nc(-c3ccncc3)cc2CCCCC(=O)N[C@@H](Cc2ccc(O)cc2)C(N)=O)cc1`, the EC50 (as a rule, the concentration that produces a half-maximal response) in experiment [1] was 0.25 µM. Also, in experiment [2], the Activity came out at 55%.

As for `CC(C)(C)c1ccc(-n2nc(-c3cccnc3)cc2CCC(=O)N[C@@H](Cc2ccc(O)cc2)C(N)=O)cc1`, in experiment [1], the EC50 is above 100 µM.

Take `CC(C)(C)c1ccc(-n2nc(-c3ccccn3)cc2CCCCCC(=O)N[C@H](C(N)=O)c2ccc(O)cc2)cc1`: in experiment [1], the EC50 is 0.17 µM. Besides, in experiment [2], the Activity turned out to be 78%.

With `CC(C)(C)c1ccc(-n2nc(-c3ccncc3)cc2CCCCC(=O)N[C@H](CC(N)=O)Cc2ccc(O)cc2)cc1`, in experiment [1], the EC50 worked out at 0.19 µM. In addition, the Activity in experiment [2] turned out to be 66%.

With `CC(C)(C)c1ccc(-n2nc(-c3ccncc3)cc2NCCCC(=O)N[C@@H](Cc2ccc(O)cc2)C(N)=O)cc1`, the 50% effective concentration (EC50) in experiment [1] was above 100 µM.

Consider `CC(C)(C)c1ccc(-n2nc(CCCCC(=O)N[C@@H](Cc3ccc(O)cc3)C(N)=O)cc2-c2ccncc2)cc1`, for which the EC50 in experiment [1] turned out to be 2.3 µM.

For `CC(C)(C)c1ccc(-n2nc(-c3cccnc3)cc2CCCCC(=O)N[C@@H](Cc2ccc(O)cc2)C(N)=O)cc1`, in experiment [3], the ED50 is 1.31 µM and the Efficacy was determined as 78%. Moreover, the concentration giving a half-maximal response (EC50) in experiment [1] turned out to be 0.02 µM. Besides, the Activity in experiment [2] was 70%. Moreover, in the experiment with Rattus norvegicus, the Activity result was “Dose-dependent effect”.

As to `CC(C)(C)c1ccc(-n2nc(-c3cc4ccccc4cn3)cc2-c2cccc(C(=O)N[C@@H](Cc3ccc(O)cc3)C(N)=O)c2)cc1`, in experiment [1], the EC50 amounted to 0.5 µM. Also, the Activity in experiment [2] was 19%.

Take `CC(C)(C)Oc1ccc(C[C@H](NC(=O)CCCCc2cc(-c3cccnc3)nn2-c2ccc(C(C)(C)C)cc2)C(N)=O)cc1`: the 50% effective concentration (EC50) in experiment [1] was 12.1 µM. Also, the Activity in experiment [2] turned out to be 72%.

On to `CC(C)(C)c1ccc(-n2nc(-c3cccnc3)cc2CCCCC(=O)NCCc2ccc(O)cc2)cc1`, for which the half-maximal effective concentration (EC50) in experiment [1] came to 0.08 µM. Moreover, in experiment [2], the Activity amounted to 45%.

Turning to `CC(C)(C)c1ccc(-n2nc(-c3ccccn3)cc2CCCCCC(=O)N[C@@H](Cc2cccc(O)c2)C(N)=O)cc1`, in experiment [1], the EC50 is 0.15 µM. The Activity in experiment [2] is 41%.
